This note sets out measurements from ChEMBL document CHEMBL1770091, “Synthesis and biological evaluation of benzyl styrylsulfonyl derivatives as potent anticancer mitotic inhibitors” (Bioorg Med Chem Lett, 2011).

One may read the GI50 as the concentration giving 50% growth inhibition. A high value points to less potent growth inhibition.

SMILES strings stand for the structures. A value given as a limit tells only on which side of the number the result lay.

The test system of series [1] is T47D. As to the kind of experiment: Cytotoxicity against human T47D cells after 72 hrs by MTT assay. The series is classed as functional. In outline:
(§1)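 Standard 72-h MTT cytotoxicity assay, reported as GI50. Cancer lines were run alongside non-transformed MRC-5 lung fibroblasts.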

Series [2] in a line: Cytotoxicity against human MDA468 cells after 72 hrs by MTT assay. The series is classed as functional. The settings on record: MDA-MB-468, 72 h. In outline:
(§2)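 MDA-468 cells were exposed to compound for 24, 48 or 72 h and growth inhibition was read by MTT assay. GI50 is the mean ± s.d. of three independent assays.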

Series [3] concerns HCT-116. Nature of the series: Cytotoxicity against human HCT116 cells after 72 hrs by MTT assay. Type of series: functional. The settings on record: HCT-116, 72 h. In outline: as §1
On the technique in general: Tetrazolium assays rely on reduction of a dye to a coloured formazan, in cell work by metabolically active cells.

In series [4] the test system is MCF7. Nature of the series: Cytotoxicity against human MCF7 cells after 72 hrs by MTT assay. Type of series: functional. The settings on record: MCF7, 72 h. The essentials:
as §1

Series [5] can be described thus: Cytotoxicity against human MRC5 cells after 72 hrs by MTT assay. The series is classed as cell-based. In outline: as §1
Series [6] can be described thus: Cytotoxicity against human MDA468 cells after 24 hrs by MTT assay. The settings on record: MDA-MB-468, 24 h. The series is classed as functional. In outline: as §2
Series [7] in a line: Cytotoxicity against human MDA468 cells after 48 hrs by MTT assay. Type of series: functional. The settings on record: MDA-MB-468, 48 h. In outline:
as §2

Series [8] in a line: Cell cycle arrest in human MDA468 cells assessed as accumulation at G2/M phase at 0.5 uM after 20 hrs by flow cytometry. The series is classed as functional, cell-based. The settings on record: MDA-MB-468. In outline:
(§3)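 Cells in exponential growth seeded at 4×10^5, incubated overnight at 37 °C in humidified 5% CO2, then exposed to compound for 20 h. Cells collected, washed once in cold PBS, resuspended in hypotonic fluorochrome solution, and analysed for cell-cycle distribution (% G2/M DNA content) by flow cytometry. Mean ± s.d. of three independent experiments; DMSO vehicle control.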
(A flow cytometer gives signals particle by particle.)

Series [9] can be described thus: Cell cycle arrest in human MDA468 cells assessed as accumulation at G2/M phase at 1 uM after 20 hrs by flow cytometry. Type of series: functional, cell-based. The settings on record: MDA-MB-468. The essentials: as §3
Series [10] relates to MDA-MB-468. As to the kind of experiment: Induction of apoptosis in human MDA468 cells assessed as appearance of apoptotic bodies after 20 hrs by annexinV/propidium iodide staining. The series is classed as functional, cell-based. In outline:
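After overnight culture, 4×10^5 cells per well were treated with compound at 0.5, 1 and 10 μM for 20 h. Apoptosis was measured by annexin V/PI double staining and flow analysis, scored as early (annexin V-positive) plus late (annexin V- and PI-positive) apoptotic cells. Mean ± s.d. of three independent experiments versus DMSO vehicle control.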

For series [11], the system named is MCF7. As to the kind of experiment: Metabolic stability of the compound in human MCF7 cells at 1 uM. The series is classed as ADME, cell-based. The settings on record: mcf7, 1 µM.
Series [12] has as its system MRC5. As to the kind of experiment: Metabolic stability of the compound in human MRC5 cells at 1 uM. Type of series: ADME, cell-based. The settings on record: mrc5, 1 µM.
The test system of series [13] is T47D. Nature of the series: Ratio of GI50 for human MRC5 cells to GI50 for human T47D cells. In outline: (§4)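 Selectivity was calculated as GI50 in non-transformed MRC-5 fibroblasts divided by GI50 in each cancer line. All GI50 values came from 72-h MTT assays.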
Series [14] concerns MRC5. Nature of the series: Ratio of GI50 for human MRC5 cells to GI50 for human MDA468 cells. In outline:
as §4

Series [15] deals with MRC5. As to the kind of experiment: Ratio of GI50 for human MRC5 cells to GI50 for human HCT116 cells. The essentials: as §4
For series [16], the system named is MRC5. Nature of the series: Ratio of GI50 for human MRC5 cells to GI50 for human MCF7 cells. In outline:
as §4

Regarding `COc1ccc(CS(=O)(=O)/C=C/c2c(OC)cccc2OC)cc1[N+](=O)[O-]`, the GI50 in series [1] was more than 30 µM; in series [2], 5.46 µM; in series [3], 10.2 µM; in [4] it was 13.7 µM. The compound also showed a GI50 at 72 h in series [5] of more than 30 µM.

Regarding `COc1ccc(OC)c(NC(=O)CS(=O)(=O)Cc2ccc(OC)c([N+](=O)[O-])c2)c1`, the 50% growth inhibitory concentration (GI50) in [1], in series [2], in series [3] and in series [4] was more than 30 µM throughout. The compound also registered a GI50 at 72 h in series [5] of more than 30 µM.

For `COc1ccc(CS(=O)(=O)CC(=O)Nc2ccccc2)cc1[N+](=O)[O-]`, the GI50 in series [1], in series [2], in series [3] and in series [4] was more than 30 µM each time. Moreover, in series [5], the GI50 at 72 h was more than 30 µM.

On to `COc1cc(OC)c(/C=C/S(=O)(=O)Cc2ccc(OC)c(NCC(=O)O)c2)c(OC)c1` [RIGOSERTIB], for which the GI50 in series [1] is less than 0.01 µM; in [2] it was 0.02 µM; in [3], 0.05 µM; in series [4], 0.05 µM; in series [6], 601 nM; in [7], 302 nM. Besides, the GI50 at 72 h in [5] came to 0.71 µM. Further, the Activity in series [8] was 58%; in [9], 84%; in series [10] it was “Dose-dependent effect”. Also, the Stability entry in series [11] and in series [12] was “Stable” each time.

With `COc1ccc(CS(=O)(=O)/C=C/c2ccc(OC)c(OC)c2OC)cc1[N+](=O)[O-]`, the GI50 in [1] was more than 30 µM; in series [2] it was 21.9 µM; in [3], 27.9 µM; in [4], more than 30 µM. This compound had a GI50 at 72 h in series [5] of more than 30 µM.

In the case of `COc1cc(OC)c(/C=C/S(=O)(=O)Cc2ccc(OC)c([N+](=O)[O-])c2)c(OC)c1`, the GI50 in series [3] was 0.66 µM; in [4] it was 0.88 µM. Moreover, in series [5], the GI50 at 72 h was 2.91 µM.

For the compound `COc1cc(OC)c(/C=C/S(=O)(=O)Cc2ccc(OC)c(N)c2)c(OC)c1`, the figures for the GI50 in series [2], in [3] and in series [4] were 0.03 µM, less than 0.01 µM and less than 0.01 µM, respectively. Further, growth in series [5] was halved (GI50 at 72 h) at 0.08 µM.

For the compound `COc1ccc(CS(=O)(=O)CC(=O)Nc2c(C)cc(C)cc2C)cc1[N+](=O)[O-]`, the GI50 was more than 30 µM in series [1], more than 30 µM in series [2], 7.91 µM in series [3] and more than 30 µM in series [4]. For the same compound, in series [5], halving of growth (GI50 at 72 h) required 28 µM.

Consider `COc1cc(/C=C/S(=O)(=O)Cc2ccc(OC)c([N+](=O)[O-])c2)cc(OC)c1`, for which the GI50 in series [1] was more than 30 µM; in series [2] it was 16.5 µM; in series [3], more than 30 µM; in series [4], more than 30 µM. In [5], this compound yielded a GI50 at 72 h of more than 30 µM.

As to `COc1ccc(CS(=O)(=O)CC(=O)Nc2ccccc2)cc1N`, the GI50 in series [1], in series [2], in series [3] and in [4] was more than 30 µM each time. The GI50 at 72 h in [5] was more than 30 µM.

For `COc1ccc(CS(=O)(=O)CC(=O)Nc2c(C)cc(C)cc2C)cc1N`, the GI50 in series [1], in series [2], in series [3] and in series [4] was more than 30 µM each time. Also, in series [5], the GI50 at 72 h is more than 30 µM.

For `COc1cc(OC)c(NC(=O)CS(=O)(=O)Cc2ccc(OC)c([N+](=O)[O-])c2)c(OC)c1`, the GI50 in series [1] was more than 30 µM; in series [2], more than 30 µM; in series [3], 18.8 µM; in series [4], more than 30 µM. Besides, the GI50 at 72 h in series [5] is more than 30 µM.

For the compound `COc1cc(OC)c(/C=C/S(=O)(=O)Cc2ccc(OC)c(NC(C)=O)c2)c(OC)c1`, the GI50 in series [3] turned out to be 0.15 µM; in [4] it was 0.35 µM. In [5], this compound had a GI50 at 72 h of 0.81 µM.

Consider `COc1ccc(CS(=O)(=O)/C=C/c2ccc(OC)c(OC)c2OC)cc1N`, for which the GI50 in series [1] amounted to 5.9 µM; in series [2] it was 3.48 µM; in series [3] it was 5.31 µM; in series [4], 5.95 µM. In series [5], this compound returned a GI50 at 72 h of more than 30 µM.

As for `COc1cc(/C=C/S(=O)(=O)Cc2ccc(OC)c(N)c2)cc(OC)c1`, the GI50 turned out to be 0.53 µM in series [1], 0.52 µM in series [2], 0.54 µM in series [3] and 0.49 µM in series [4]. The same compound returned a GI50 at 72 h in series [5] of more than 30 µM. Further, the RatioGI50 in series [13], in series [14], in series [15] and in series [16] was less than 80 throughout.

With `COc1cc(OC)c(/C=C/[S+]([O-])Cc2ccc(OC)c(N)c2)c(OC)c1` (configuration not stated), the GI50 in series [1] was 0.06 µM; in series [2] it was less than 0.01 µM; in [3], less than 0.01 µM; in [4], less than 0.01 µM; in [6], 559 nM; in series [7], 137 nM. The compound also had a GI50 at 72 h in series [5] of more than 30 µM. Moreover, the Activity in [8] is 77%; in [9], 85%; in series [10], “Dose-dependent effect”. Further, the Stability result in series [11] and in series [12] was “Stable” in each case.

`COc1ccc(CS(=O)(=O)/C=C/c2c(OC)cccc2OC)cc1N`: the GI50 is 0.05 µM in [1], 0.06 µM in series [2], 0.02 µM in series [3] and 0.04 µM in series [4]. In series [5], this compound gave a GI50 at 72 h of 17.1 µM. Further, the RatioGI50 in series [13], in series [14], in series [15] and in series [16] was less than 280 in each case.
